Assay outcomes deposited in PubChem BioAssay by Broad Institute.
Shown are actives, neighbours in structure and some others; about 3.8% of the full set was active somewhere.
FGF22 binding = FGF22 (human) thermal shift binding; AID 651658; recombinant FGF22 thermal shift, SYPRO orange fluorescence; percent of sucrose octasulfate shift, DMSO zero; 340,000 compounds, 1.5% hits; activity (Tm shift, normalised), % at 9.99 µM; Q9HCT0;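 active = mean Tm shift, scaled 0 neutral to 100 positive control, at about 1.3% or above, every replicate too, limit read from the data; inconclusive = no clear call, values can overlap the other calls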
Target sequence (Q9HCT0 whole entry, looked up): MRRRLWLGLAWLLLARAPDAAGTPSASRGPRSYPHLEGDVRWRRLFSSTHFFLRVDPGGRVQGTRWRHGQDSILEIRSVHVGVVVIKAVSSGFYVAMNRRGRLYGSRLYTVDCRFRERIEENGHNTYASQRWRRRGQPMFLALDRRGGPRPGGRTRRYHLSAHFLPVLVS
ARNT TACC3 PPI = disruptors of human ARNT/TACC3 interaction; Q9Y6A5; AlphaScreen His-ARNT PAS-B/GST-TACC3 binding, luminescence; TACC3 fragment carries E629A point mutation; inhibition, % at 9.99 µM; 390,000 compounds, 0.66% hits; AID 623870;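 active = mean inhibition of replicates at least 50% and at least half of replicates each reaching 50%; inconclusive = half or more replicates reach 50% but mean below 50%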;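 note: 0% = complete ARNT plus TACC3 wells and 100% = ARNT alone without TACC3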
DENV2 CPE rescue = protects cells from dengue virus 2 cytopathic effect; DENV2-infected cells, cytopathic effect rescue, plate reader; CPE inhibition, % at 9.99 µM; 350,000 compounds, 1.7% hits; AID 651640; in the data active = CPE inhibition above about 20%, passing the limit was not always enough; inconclusive = no clear call, values can overlap the other calls; tested in BHK-21 cells;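 note: 0% = median of neutral control wells and 100% = median of positive control wells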
SIRT5 inh = sirtuin-5 (human) deacylase inhibition | Q9NXA8 | Purified SirT5, succinyl-peptide AMC, trypsin-coupled fluorescence | inhibition, % at 15 µM | 330,000 compounds, 1.1% hits; in the data active = inhibition above about 15%; inconclusive = no clear call, values can overlap the other calls
Target sequence (Q9NXA8 whole entry, looked up): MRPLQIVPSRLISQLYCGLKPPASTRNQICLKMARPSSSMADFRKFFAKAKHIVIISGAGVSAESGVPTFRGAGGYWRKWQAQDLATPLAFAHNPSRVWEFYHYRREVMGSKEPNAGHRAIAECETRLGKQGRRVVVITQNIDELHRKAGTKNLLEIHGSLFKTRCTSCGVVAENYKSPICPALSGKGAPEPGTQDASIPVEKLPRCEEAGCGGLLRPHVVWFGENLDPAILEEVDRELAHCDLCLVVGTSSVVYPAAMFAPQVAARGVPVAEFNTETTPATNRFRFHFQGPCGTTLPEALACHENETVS
FN deposit inh = fibronectin deposition inhibition. AH1F fibroblasts, Alexa488-fibronectin deposition fluorescence, overnight. inhibition, % at 12.6 µM. 350,000 compounds, 0.086% hits. AID 743247;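 active = mean inhibition across replicates of 30% or more, regardless of how many single replicates reach that level; inconclusive = mean under 30% yet at least half of replicates reach 30%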;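 note: positive control wells lacked labelled fibronectin entirely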
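Material: AH1F fibroblast monolayer depositing Alexa488-labelled fibronectin into matrix | Input: 10000 AH1F cells/well | Medium: DMEM plus 2% serum, read in PBS | Reagent: Alexa488-fibronectin, 24 nM final in well | Compound dosing: One dose per compound, pinned | Schedule: 1 h adhesion, overnight exposure | Measured by: Fluorescence at 485 nm excitation, 525 nm emission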
XiGFP reactiv = reactivates the inactive X chromosome in mouse fibroblasts; 360,000 compounds, 0.055% hits; XiGFP mouse fibroblasts, % GFP-positive cells imaging, 3 d; cells co-treated with 5-aza-dC sensitizer; scaled so ellipticine positive control = 100%; activation, % at 7.58 µM;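 active = mean normalized replicate activation at least 10% and every replicate at or above 10%; inconclusive = only one of the two criteria met; inactive = mean below 10% and not all replicates reach 10%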;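 note: 0% = median of on-plate neutral control wells and 100% = ellipticine 6 µM median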
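Material: SV40-immortalized XiGFP fibroblast cells, line 68-5-11 | Buffer or medium: DMEM containing 5-aza-dC | Dosing: One concentration, pinned | Times: 3 d treatment, 15 min room-temperature fixation | Controls: Ellipticine 6 µM positive control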
* marks the source's active call; other numbers are inactive results; u = inconclusive; x = no result given; + = active, no number.

SMILES | FGF22 binding | ARNT TACC3 PPI | DENV2 CPE rescue | SIRT5 inh | FN deposit inh | XiGFP reactiv
N#CNC(=Nc1cccc(F)c1)SCc1ccccc1 | 43.5* | x | 3.3 | -1.6 | 7.4 | 0.0
C[C@@H]1CCCCO[C@H](CN(C)C(=O)Nc2ccc(F)cc2)[C@H](C)CN([C@H](C)CO)C(=O)c2cc(N(C)C)ccc2O1 | x | 9.0 | -6.1 | -4.1 | x | -1.1
C[C@H]1CN([C@@H](C)CO)S(=O)(=O)c2ccc(Br)cc2O[C@H]1CN(C)C(=O)Nc1ccccc1F | 0.1 | 5.6 | 5.2 | -0.9 | -2.4 | 0.3
O=C(CSc1ccc(-c2cccnc2)nn1)Nc1ccc(Br)cc1 | 0.1 | -2.7 | 30.4* | -2.8 | -4.3 | 0.0
CCN1C(=O)/C(=C2\SC(=S)N(NC(=O)c3ccccc3O)C2=O)c2ccccc21 | 0.3 | 64.6* | 10.9 | -5.2 | -10.0 | 0.0
COc1ccc(S(=O)(=O)N(C)C[C@@H]2Oc3c(NC(=O)CCCCCC(=O)Nc4ccccc4N)cccc3C(=O)N([C@H](C)CO)C[C@@H]2C)cc1 | -0.3 | x | 35.5* | x | x | 0.0
Cc1cccc(C(=O)N/N=C/c2ccccn2)c1 | x | 54.0* | x | x | 2.7 | 0.0
COc1cccc(C(=O)N2CCOCC2)c1 | 0.1 | 0.0 | 32.5* | -1.8 | -2.5 | 0.0
CCOc1ccccc1N1CC(C(=O)Nc2c(C)n(C)n(-c3ccccc3)c2=O)CC1=O (configuration not stated) | 43.3* | -8.2 | 0.6 | -4.0 | 6.3 | 0.0
COc1ccc(C(=O)Nc2ccc3c(c2)C(=O)N(C)[C@@H]2CC[C@H](CC(=O)NCC4CC4)O[C@H]2CO3)cc1 | -0.1 | -8.1 | 2.0 | 8.2 | -3.6 | 0.0
COc1ccc(CNc2ncnc3cc(Cl)ccc23)cc1OC | 43.3* | -2.5 | -2.4 | -3.7 | -3.5 | 0.0
O=S(=O)(Nc1cccc2cccnc12)c1ccc(S(=O)(=O)N2CCCC2)cc1 | x | 67.0* | x | x | x | x
N=c1oc2ccc(Br)cc2cc1C(=O)NCc1ccc(F)cc1 | 0.3 | -3.6 | -7.5 | 2.9 | -3.4 | 0.1
CCc1nc(Cl)c(C#N)c2c1CCCC2 | 0.7 | x | 2.1 | -2.2 | 3.6 | 0.1
O=C(C1CCOCC1)N1CC[C@@H]2[C@H]1c1cc(-c3cccc(F)c3)ccc1N[C@@H]2CO | 0.1 | -4.5 | 87.9* | -1.7 | 0.0 | 0.1
O=C(NCc1ccccc1)c1cc(-c2cccs2)on1 | 0.0 | -14.5 | -5.2 | -2.0 | x | x
CCS(=O)(=O)Nc1ccc2c(c1)C(=O)N(C)[C@@H]1CC[C@H](CC(=O)NCc3ccccc3F)O[C@H]1CO2 | -0.2 | -2.0 | -6.0 | -0.4 | 4.1 | 0.0
O=C1CCCC2=C1C(c1ccccc1)CC(=O)N2c1ccc(F)cc1F (configuration not stated) | 43.1* | 1.7 | -11.3 | -1.7 | 6.9 | 0.2
O=C(N/N=C/c1ccccn1)c1ccc([N+](=O)[O-])cc1 | 0.1 | 35.0 | -1.7 | 0.3 | 4.0 | 0.0
CCC(=O)NC[C@H]1[C@@H](c2ccccc2)[C@H](CO)N1C(=O)C1CCC1 | -1.2 | 8.6 | 15.2 | 20.2* | x | 0.0
Nc1c(Cl)cnc(C(Cl)(Cl)Cl)c1Cl | 43.3* | -3.0 | 4.6 | -12.4 | -1.0 | 0.4
Cc1ccccc1-c1cnc2c(c1)C(=O)N([C@@H](C)CO)C[C@@H](C)[C@@H](CN(C)Cc1ccncc1)O2 | -0.3 | -5.4 | -9.9 | 1.6 | 6.7 | -0.6
C[C@H](CO)N1C[C@H](C)[C@H](CN(C)C(=O)Nc2ccc3c(c2)OCO3)Oc2ccc(NC(=O)C3CCCCC3)cc2CC1=O | -0.1 | -6.0 | -6.0 | 2.3 | x | -0.1
O=C(NCCNC(=O)Oc1cccc2ccccc12)Oc1cccc2ccccc12 | 0.0 | 0.8 | 11.5 | 25.5* | -6.7 | 0.2
Cc1ccc(/C=N/NC(=O)c2cc(-c3cccnc3)nc3ccccc23)cc1 | 43.2* | 0.8 | -0.8 | -1.3 | 13.5 | 0.1
SMILES | FGF22 binding | ARNT TACC3 PPI | DENV2 CPE rescue | SIRT5 inh | FN deposit inh | XiGFP reactiv
O=C(C[C@@H]1CC[C@@H]2[C@H](COC[C@H](O)CN2C(=O)Nc2cccc(F)c2)O1)NCc1ccccc1Cl | 0.4 | -9.7 | 3.9 | 1.2 | -6.9 | 0.2
CCCOc1cccc(C(=O)Nc2ccc(CN3CCOCC3)cc2)c1 | 0.0 | 0.8 | 25.3* | 2.0 | -6.9 | 0.0
C[C@@H]1CN([C@@H](C)CO)C(=O)c2cc(-c3cccnc3)cnc2O[C@@H]1CN(C)C(=O)C1CCOCC1 | -0.2 | -3.8 | 6.1 | -4.3 | x | -0.9
COc1ccc(C)cc1S(=O)(=O)N(C)CC(=O)N1CCN(C)CC1 | x | -2.5 | x | x | x | x
COc1ccc(CCNC(=O)CCCNC(=O)Cn2cnc3sc(C)c(C)c3c2=O)cc1OC | 43.5* | -8.4 | 5.9 | -4.8 | -10.2 | 0.1
O=C1NC(Cc2ccccc2)c2nc3ccc(Cl)cc3c(=O)n2-c2ccccc21 (configuration not stated) | 0.1 | x | 68.1* | 0.5 | 8.8 | 0.0
C[C@@H]1CN([C@@H](C)CO)C(=O)Cc2cc(NC(=O)Nc3ccc4c(c3)OCO4)ccc2O[C@H]1CN(C)Cc1ccc(-c2ccccc2)cc1 | 0.0 | -2.6 | 2.0 | 0.5 | x | -1.0
CC(C)Cc1nnc(NC(=O)CSc2nc(N)cc(=O)[nH]2)s1 | x | 2.0 | x | x | + | x
Nc1ccc(OCc2ccccc2)cc1[N+](=O)[O-] | -0.1 | 1.6 | -3.0 | 2.1 | -0.8 | -0.1
O=C(O)C[C@@H]1C[C@@H]2c3cc(NC(=O)C4CCOCC4)ccc3O[C@@H]2[C@H](CO)O1 | x | x | 27.6* | 1.2 | 3.1 | 0.0
C[C@H]1CN([C@@H](C)CO)S(=O)(=O)c2ccc(C#CC3CC3)cc2O[C@H]1CN(C)Cc1ccc(F)cc1 | 0.1 | 13.7 | -5.5 | 13.2 | -4.5 | -0.8
C/C(=N\NC(=O)CN(c1ccc(Oc2ccccc2)cc1)S(C)(=O)=O)C(C)(C)C | 43.5* | x | -5.4 | -3.6 | -6.9 | 0.0
COCC(=O)Nc1ccc2c(c1)[C@H]1C[C@@H](CC(=O)NCc3cc(F)ccc3F)O[C@@H](CO)[C@H]1O2 | -0.2 | -7.5 | 37.7* | x | 1.8 | -0.1
C[C@@H]1CCCCO[C@H](CN(C)C(=O)CCC(F)(F)F)[C@@H](C)CN([C@@H](C)CO)C(=O)c2cc(NS(=O)(=O)c3cn(C)cn3)ccc2O1 | -0.3 | -7.8 | 14.1 | -0.6 | x | 0.0
COc1ccc(-c2nnn(CC(=O)N(CCCO)C(C(=O)NC3CCCC3)c3ccncc3)n2)cc1 (configuration not stated) | 0.0 | x | 6.6 | -3.7 | 4.2 | 0.2
CCC(=O)N1C[C@@H](C)[C@H](OC)CN(C)C(=O)c2ccc(NC(=O)Nc3cccc(F)c3)cc2OC[C@@H]1C | -0.1 | 5.3 | 5.4 | 1.5 | -6.4 | 0.0
COc1ccc(CCNC(=O)COC(=O)CCC(=O)c2ccc(F)cc2)cc1OC | -0.3 | -32.9 | 5.8 | 19.9* | 3.5 | 0.4
Cc1nc(S(=O)(=O)N2CCOCC2)c(C#N)c(C)c1Cl | x | 1.6 | x | x | x | x
